Assay results taken from publication PMC7501995 (Cell metabolism, 2020).

Tests used:
[1] = system: TXNIP protein levels in INS-1 cells; assay: TXNIP protein immunoblotting in INS-1 cells; assay type: cell-based, rat; conditions: 24h
Procedure, shortened: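 Rat INS-1 beta-like cells were grown at 37°C in humidified 5% CO2. Whole-cell protein extracts were prepared and protein was quantified by BCA assay. Equal protein amounts were loaded per lane for TXNIP immunoblotting.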

[2] = Cellular cytotoxicity assay; assay type: cell-based; conditions: in vitro
[3] = Off-target liability panel; conditions: currently available panel
[4] = system: TXNIP expression in human islets; assay type: cell-based
Procedure, shortened: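 INS-1 cells, C57BL/6J mouse islets (collagenase XI-isolated) or human islets (at least three donors, same-donor controls) kept overnight in 5 mM glucose RPMI 1640. Then incubated 24 h in 25 mM glucose RPMI 1640 with or without 1 µM test compound. TXNIP and related mRNAs measured by qRT-PCR; n = 6 (INS-1) or 3 (mouse islets) independent experiments.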

C57BL/6J mice = assay: Oral administration in drinking water to wild-type C57BL/6J mice; assay type: in vivo, mouse
db/db mice = assay: Oral treatment of obese, diabetic db/db mice; assay type: in vivo, mouse
L-type calcium channels = assay: Calcium channel blockade; conditions: in contrast to verapamil
[5] = C57BL/6J mice, oral 100 mg/kg/day
[6] = livers of treated C57BL/6J mice
[7] = male C57BL/6J mice, oral 100 mg/kg/day, 3 weeks

CS(=O)(=O)NCC1CCCN(c2ncnc3ccc(C(F)(F)F)cc23)C1 (centres unmarked) [SRI-37330, N-((1-(6-(trifluoromethyl)quinazolin-4-yl)piperidin-3-yl)methyl)methanesulfonamide]
TXNIP protein levels [1]: inhibited TXNIP protein levels in a dose-dependent manner
cytotoxicity [2]: no cytotoxicity
off-target liabilities [3]: lack of off-target liabilities
expression of other arrestin genes ARRB1 and ARRDC3 and of thioredoxin ([4]; human islets, qRT-PCR, negative controls): not affected
TXNIP expression in the context of high glucose ([4]; isolated human islets, 25 mM glucose, 1 μM, 24 h): significantly inhibit TXNIP expression
fasting blood glucose (C57BL/6J mice; [5]): slightly, but significantly lower
fasting serum glucagon (C57BL/6J mice; [5]): lower
fasting serum insulin (C57BL/6J mice; [5]): unchanged
non-fasting blood glucose (C57BL/6J mice; C57BL/6J mice, oral 100 mg/kg/day, within 3 days, persisted 3 weeks): small but significant decrease in blood glucose levels
insulin tolerance test (ITT) (C57BL/6J mice; C57BL/6J mice, oral 100 mg/kg/day, 1 U/kg insulin i.p.): remained unaltered
intraperitoneal glucose tolerance test (GTT) (C57BL/6J mice; C57BL/6J mice, oral 100 mg/kg/day, 3 g/kg glucose i.p. after 4 h fast): consistently and significantly improved glucose tolerance
blood glucose during insulin-induced hypoglycemia (C57BL/6J mice; fasting mice, 15 min after insulin bolus 1 U/kg): able to maintain their blood glucose levels equally well to untreated controls
fatty liver (liver histology) (C57BL/6J mice; lean mice): did not lead to any fatty liver
liver expression of Pck1 and G6pc (C57BL/6J mice; [6]): lower expression
liver glycogen content (C57BL/6J mice; [6]): higher glycogen content
tolerability (C57BL/6J mice; male C57BL/6J mice, oral 100 mg/kg/day in drinking water, 3 weeks): well tolerated
body weight (C57BL/6J mice; [7]): no change in body weight
gross abnormalities in organs at sacrifice (C57BL/6J mice; [7]): no gross abnormalities in any organs
safety profile in vivo (C57BL/6J mice; mouse, in vivo): excellent safety profile in vivo
liver and serum triglyceride levels (C57BL/6J mice; treated C57BL/6J mice): lower liver and serum triglyceride levels
liver transaminase levels (C57BL/6J mice; treated C57BL/6J mice): did not cause any elevation in liver transaminase levels
hepatic steatosis (liver histology) (db/db mice; db/db mice): dramatically improved the severe steatosis
alpha cell mass (db/db mice; db/db mice, islet morphometry): small, but significant decline in alpha cell mass
alpha cell number (db/db mice; db/db mice, islet morphometry): clear trend towards lower alpha cell number
beta cell mass and number (db/db mice; db/db mice, islet morphometry): remained unchanged
fasting blood glucose (db/db mice; db/db mice, oral): significantly downregulated
fasting serum glucagon (db/db mice; db/db mice, oral): significant downregulate
fasting serum insulin (db/db mice; db/db mice, oral): remained unchanged
body weight (db/db mice; db/db mice, oral, 4 weeks): did not affect body weights
non-fasting blood glucose (db/db mice; db/db mice, oral, 4 weeks): decreased significantly within 3 days of starting SRI-37330 treatment and returned to euglycemic levels
effectiveness by oral gavage twice a day (db/db mice; obesity-induced diabetes, gavage 12 h apart): confirmed its effectiveness in obesity- as well as STZ-induced diabetes
calcium channel blocker activity (L-type calcium channels): not a calcium channel blocker
